Data reported in ChEMBL document CHEMBL5329183, “Naphthylthiazoles: a class of broad-spectrum antifungals” (RSC Med Chem, 2023).
In brackets after ≈: the same amount, converted by molar mass. Activity calls are given as the source filed them. The rule behind the calls is not given here.

What was measured:
Staphylococcus aureus = assay: Antibacterial activity against Methicillin-resistant Staphylococcus aureus USA300 assessed as inhibition of bacterial growth; format: functional
Clostridioides difficile = assay: Antibacterial activity against Clostridium difficile ATCC BAA1870 assessed as inhibition of bacterial growth; format: functional
Escherichia coli [1] = assay: Antibacterial activity against Escherichia coli JW55031 harboring tolC mutant assessed as inhibition of bacterial growth; format: functional
Escherichia coli [2] = assay: Antibacterial activity against wild type Escherichia coli BW25113 assessed as inhibition of bacterial growth; format: functional
Candida albicans [3] = assay: Antifungal activity against wild type Candida albicans SC5314 assessed as inhibition of fungal growth; format: functional
Candida albicans [4] = assay: Antifungal activity against Candida albicans ATCC 10231 assessed as inhibition of fungal growth incubated for 24 hrs by broth microdilution method; format: functional
Outline: (§1)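 Broth microdilution per CLSI guidelines against clinical isolates, incubated at 35 °C for 24 h (Candida, Aspergillus) or 48 h (Cryptococcus). MIC was the lowest concentration giving 50% growth inhibition.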

Candida albicans [5] = assay: Antifungal activity against Candida albicans NR 29448 assessed as inhibition of fungal growth incubated for 24 hrs by broth microdilution method; format: functional
Outline: (§2)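 Clinical isolate; CLSI broth microdilution over a range of concentrations (media listed: RPMI 1640, MOPS, YPD). MIC taken as lowest concentration giving 50% growth inhibition after 24 h at 35 °C.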

[Candida] auris [6] = Antifungal activity against Candida auris 381 assessed as inhibition of fungal growth incubated for 24 hrs by broth microdilution method; format: functional; conditions: Candidozyma auris; outline: as §2
[Candida] auris [7] = Antifungal activity against Candida auris 382 assessed as inhibition of fungal growth incubated for 24 hrs by broth microdilution method; format: functional; conditions: Candidozyma auris; outline: as §2
[Candida] auris [8] = Antifungal activity against Candida auris 383 assessed as inhibition of fungal growth incubated for 24 hrs by broth microdilution method; format: functional; conditions: Candidozyma auris; outline: as §2
Nakaseomyces glabratus [9] = assay: Antifungal activity against Candida glabrata ATCC 66032 assessed as inhibition of fungal growth incubated for 24 hrs by broth microdilution method; format: functional; outline: as §2
Nakaseomyces glabratus [10] = assay: Antifungal activity against Candida glabrata ATCC MYA2950 assessed as inhibition of fungal growth incubated for 24 hrs by broth microdilution method; format: functional; outline: as §2
Candida parapsilosis [11] = assay: Antifungal activity against Candida parapsilosis ATCC 22019 assessed as inhibition of fungal growth incubated for 24 hrs by broth microdilution method; format: functional; conditions: Lodderomyces parapsilosis; outline: as §2
Candida parapsilosis [12] = assay: Antifungal activity against Candida parapsilosis CAB 502638 assessed as inhibition of fungal growth incubated for 24 hrs by broth microdilution method; format: functional; conditions: Lodderomyces parapsilosis; outline: as §1
Pichia kudriavzevii [13] = assay: Antifungal activity against Candida krusei CAB 396420 assessed as inhibition of fungal growth incubated for 24 hrs by broth microdilution method; format: functional; outline: as §1
Pichia kudriavzevii [14] = assay: Antifungal activity against Candida krusei ATCC 34135 assessed as inhibition of fungal growth incubated for 24 hrs by broth microdilution method; format: functional; outline: as §1
Cryptococcus neoformans [15] = assay: Antifungal activity against Cryptococcus neoformans NR 41298 assessed as inhibition of fungal growth incubated for 48 hrs by broth microdilution method; format: functional
Outline: (§3)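 Clinical isolate; CLSI broth microdilution over a range of concentrations (media listed: RPMI 1640, MOPS, YPD). MIC read as lowest concentration inhibiting growth by 50% after 48 h incubation at 35 °C.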

Cryptococcus neoformans [16] = assay: Antifungal activity against Cryptococcus neoformans NR 41300 assessed as inhibition of fungal growth incubated for 48 hrs by broth microdilution method; format: functional; outline: as §3
Cryptococcus neoformans [17] = assay: Antifungal activity against Cryptococcus neoformans NR 48770 assessed as inhibition of fungal growth incubated for 48 hrs by broth microdilution method; format: functional; outline: as §3
Cryptococcus neoformans [18] = assay: Antifungal activity against Cryptococcus neoformans NR 41299 assessed as inhibition of fungal growth incubated for 48 hrs by broth microdilution method; format: functional; outline: as §3
Cryptococcus neoformans [19] = assay: Antifungal activity against Cryptococcus neoformans NR 48767 assessed as inhibition of fungal growth incubated for 48 hrs by broth microdilution method; format: functional; outline: as §3
Cryptococcus neoformans [20] = assay: Antifungal activity against Cryptococcus neoformans NR 48771 assessed as inhibition of fungal growth incubated for 48 hrs by broth microdilution method; format: functional; outline: as §3
Cryptococcus neoformans [21] = assay: Antifungal activity against Cryptococcus neoformans NR 48773 assessed as inhibition of fungal growth incubated for 48 hrs by broth microdilution method; format: functional; outline: as §3
[22] = Antifungal activity against Cryptococcus gattii NR 43210 assessed as inhibition of fungal growth incubated for 48 hrs by broth microdilution method; format: functional, Cryptococcus gattii VGI; outline: as §1
[23] = Antifungal activity against Cryptococcus gattii NR 43209 assessed as inhibition of fungal growth incubated for 48 hrs by broth microdilution method; format: functional, Cryptococcus gattii VGI; outline: as §1
[24] = Antifungal activity against Cryptococcus gattii NR 43213 assessed as inhibition of fungal growth incubated for 48 hrs by broth microdilution method; format: functional, Cryptococcus gattii VGI; outline: as §1
[25] = Antifungal activity against Cryptococcus gattii NR 43214 assessed as inhibition of fungal growth incubated for 48 hrs by broth microdilution method; format: functional, Cryptococcus gattii VGI; outline: as §1
[26] = Antifungal activity against Cryptococcus gattii NR 43216 assessed as inhibition of fungal growth incubated for 48 hrs by broth microdilution method; format: functional, Cryptococcus gattii VGI; outline: as §1
Lactobacillus gasseri = assay: Antibacterial activity against Lactobacillus gasseri HM400 assessed as inhibition of bacterial growth; format: toxicity, organism-based
[27] = Antibacterial activity against Lactobacillus casei HM334 assessed as inhibition of bacterial growth; format: toxicity; conditions: lacticaseibacillus casei
[28] = Antibacterial activity against Lactobacillus crispatus HM370 assessed as inhibition of bacterial growth; format: toxicity
Cryptococcus neoformans [29] = assay: Antibiofilm activity against Cryptococcus neoformans NR 41300 assessed as inhibition of biofilm formation at 0.5xMIC measured after 48 hrs by crystal violet staining based analysis; format: functional
Outline: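 Overnight C. neoformans was washed twice in PBS and adjusted to 105 cells per mL in RPMI. Cells were exposed to compound at 0.5 × MIC for 48 h at 35 °C. Biofilm was rinsed, dried, stained with 0.1% crystal violet, and the dye extracted with glacial acetic acid; OD595 readout.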

Cryptococcus neoformans [30] = assay: Anti-cryptococcal activity against Cryptococcus neoformans NR 41300 infected in mouse J774 cells assessed as log reduction of intracellular fungal colony forming unit at 4 ug/ml measured after 24 hrs; format: functional; conditions: dose 4 µg/ml
Outline: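 C. neoformans NR-41300 was grown 48 h in YPD, washed, and used to infect J774 macrophages at MOI ~100:1 for 1 h, followed by PBS washes. Compounds at 4 μg mL−1 (triplicate) were applied for 22 h at 37 °C, 5% CO2. Extracellular yeast were killed with amphotericin B 1 μg mL−1 for 1 h. Cells were lysed in 0.1% Triton X-100 and plated on YPD agar for 48 h at 37 °C; readout log10 CFU mL−1.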

Aspergillus fumigatus [31] = assay: Antifungal activity against Aspergillus fumigatus NR 35303 assessed as inhibition of fungal growth incubated for 24 hrs by broth microdilution method; format: functional; outline: as §1
Aspergillus fumigatus [32] = assay: Antifungal activity against Aspergillus fumigatus NR 35304 assessed as inhibition of fungal growth incubated for 24 hrs by broth microdilution method; format: functional; outline: as §1
[33] = Apparent permeability of the compound measured after 4 hrs by PAMPA assay; format: ADME
Outline: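 PAMPA: compound was placed in pH 6.5 donor buffer across a lipid-pretreated PVDF filter from pH 7.4 acceptor buffer, and incubated 4 h at ambient temperature. Donor and acceptor amounts at start and end were measured by UV absorbance to give apparent permeability.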

Cc1nc(-c2ccc3ccccc3c2)sc1-c1nnc(N2CC[C@H](N(C)C)C2)o1
MIC (Staphylococcus aureus): > 64 µg/mL | MIC (Clostridioides difficile): > 64 µg/mL | MIC (Escherichia coli [1]): > 64 µg/mL | MIC (Escherichia coli [2]): > 64 µg/mL | MIC (Candida albicans [3]): 8 µg/mL (≈ 19.7 µM)

Cc1nc(-c2ccc3ccccc3c2)sc1-c1nnc(NCCN)o1
MIC (Staphylococcus aureus): 32 µg/mL (≈ 91.1 µM) | MIC (Clostridioides difficile): 64 µg/mL (≈ 182 µM) | MIC (Escherichia coli [1]): 64 µg/mL (≈ 182 µM) | MIC (Escherichia coli [2]): > 64 µg/mL | MIC (Candida albicans [3]): 32 µg/mL (≈ 91.1 µM)

Cc1nc(-c2ccc3ccccc3c2)sc1-c1nnc(N2CC[C@@H](N(C)C)C2)o1
MIC (Staphylococcus aureus): 4 µg/mL (≈ 9.86 µM) | MIC (Clostridioides difficile): 16 µg/mL (≈ 39.5 µM) | MIC (Escherichia coli [1]): 32 µg/mL (≈ 78.9 µM) | MIC (Escherichia coli [2]): > 64 µg/mL | MIC (Candida albicans [3]): 32 µg/mL (≈ 78.9 µM)

CCNc1nnc(-c2sc(-c3ccc4ccccc4c3)nc2C)o1
MIC (Staphylococcus aureus): 64 µg/mL (≈ 190 µM) | MIC (Clostridioides difficile): 64 µg/mL (≈ 190 µM) | MIC (Escherichia coli [1]): 64 µg/mL (≈ 190 µM) | MIC (Escherichia coli [2]): > 64 µg/mL | MIC (Candida albicans [3]): > 64 µg/mL

OC(Cn1cncn1)(Cn1cncn1)c1ccc(F)cc1F [FLUCONAZOLE]
MIC (Candida albicans [3]): 0.5 µg/mL (≈ 1.63 µM) | MIC (Candida albicans [4]): 1 µg/mL (≈ 3.27 µM) | MIC (Candida albicans [5]): > 128 µg/mL | MIC ([Candida] auris [6]): 2 µg/mL (≈ 6.53 µM) | MIC ([Candida] auris [7]): 64 µg/mL (≈ 209 µM) | MIC ([Candida] auris [8]): 64 µg/mL (≈ 209 µM) | MIC (Nakaseomyces glabratus [9]): 8 µg/mL (≈ 26.1 µM) | MIC (Nakaseomyces glabratus [10]): 16 µg/mL (≈ 52.2 µM) | MIC (Candida parapsilosis [11]): 1 µg/mL (≈ 3.27 µM) | MIC (Candida parapsilosis [12]): 0.5 µg/mL (≈ 1.63 µM) | MIC (Pichia kudriavzevii [13]): 16 µg/mL (≈ 52.2 µM) | MIC (Pichia kudriavzevii [14]): 16 µg/mL (≈ 52.2 µM) | MIC (Cryptococcus neoformans [15]): 2 µg/mL (≈ 6.53 µM) | MIC (Cryptococcus neoformans [16]): 1 µg/mL (≈ 3.27 µM) | MIC (Cryptococcus neoformans [17]): 2 µg/mL (≈ 6.53 µM) | MIC (Cryptococcus neoformans [18]): 1 µg/mL (≈ 3.27 µM) | MIC (Cryptococcus neoformans [19]): 1 µg/mL (≈ 3.27 µM) | MIC (Cryptococcus neoformans [20]): 2 µg/mL (≈ 6.53 µM) | MIC (Cryptococcus neoformans [21]): 2 µg/mL (≈ 6.53 µM) | MIC [22]: 4 µg/mL (≈ 13.1 µM) | MIC [23]: 4 µg/mL (≈ 13.1 µM) | MIC [24]: 2 µg/mL (≈ 6.53 µM) | MIC [25]: 1 µg/mL (≈ 3.27 µM) | MIC [26]: 2 µg/mL (≈ 6.53 µM) | MIC (Lactobacillus gasseri): > 128 µg/mL | MIC [27]: > 128 µg/mL | MIC [28]: > 128 µg/mL | Activity (Cryptococcus neoformans [29]): Active | Activity (Cryptococcus neoformans [30]): 0.25 log10CFU/ml

CCC(C)n1ncn(-c2ccc(N3CCN(c4ccc(OCC5COC(Cn6cncn6)(c6ccc(Cl)cc6Cl)O5)cc4)CC3)cc2)c1=O (centres undefined) [ITRACONAZOLE]
MIC (Aspergillus fumigatus [31]): 1 µg/mL (≈ 1.42 µM) | MIC (Aspergillus fumigatus [32]): 1 µg/mL (≈ 1.42 µM)

CC(C(=O)O)c1cccc(C(=O)c2ccccc2)c1 (centres undefined) [KETOPROFEN]
Papp at 4 h [33]: 10.2 ×10⁻⁶ cm/s

CC(=O)NC[C@H]1CN(c2ccc(N3CCOCC3)c(F)c2)C(=O)O1 [LINEZOLID]
MIC (Staphylococcus aureus): 1 µg/mL (≈ 2.96 µM) | MIC (Clostridioides difficile): 1 µg/mL (≈ 2.96 µM) | MIC (Escherichia coli [1]): 8 µg/mL (≈ 23.7 µM) | MIC (Escherichia coli [2]): > 64 µg/mL

CC(C)NCC(O)COc1cccc2ccccc12 (centres undefined) [PROPRANOLOL]
Papp at 4 h [33]: 76.6 ×10⁻⁶ cm/s

GENTAMICIN
MIC (Escherichia coli [1]): < 0.5 µg/mL | MIC (Escherichia coli [2]): < 0.5 µg/mL
